Measured values reported in ChEMBL document CHEMBL1926607 (J Med Chem, 2011).

Columns and labels:
[1] = target: T1, 5-hydroxytryptamine receptor 1A (Rattus norvegicus, UniProt P19327); assay: Displacement of [3H]-8-OH-DPAT from 5-HT1A receptor in Sprague-Dawley albinus rat cerebral cortex membranes after 15 mins; format: cell membranes, Membrane
T1 sequence (P19327 whole entry): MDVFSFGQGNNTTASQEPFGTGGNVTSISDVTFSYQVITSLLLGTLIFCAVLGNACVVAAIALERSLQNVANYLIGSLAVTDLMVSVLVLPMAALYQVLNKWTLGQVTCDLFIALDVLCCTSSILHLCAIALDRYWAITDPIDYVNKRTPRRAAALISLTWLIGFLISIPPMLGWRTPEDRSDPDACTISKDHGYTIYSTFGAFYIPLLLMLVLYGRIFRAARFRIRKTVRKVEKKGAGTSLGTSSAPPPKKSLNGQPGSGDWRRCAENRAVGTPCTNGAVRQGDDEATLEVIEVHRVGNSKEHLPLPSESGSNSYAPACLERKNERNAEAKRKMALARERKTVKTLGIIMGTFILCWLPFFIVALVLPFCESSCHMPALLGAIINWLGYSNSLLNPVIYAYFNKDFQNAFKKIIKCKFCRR

[2] = target: 5-hydroxytryptamine receptor 2A (Rattus norvegicus, UniProt P14842); assay: Displacement of [3H]ketanserin from 5HT2A receptor in Sprague-Dawley albinus rat frontal cortex membranes after 15 mins; format: cell membranes, Membrane
5-hydroxytryptamine receptor 2A, sequence (P14842 whole entry): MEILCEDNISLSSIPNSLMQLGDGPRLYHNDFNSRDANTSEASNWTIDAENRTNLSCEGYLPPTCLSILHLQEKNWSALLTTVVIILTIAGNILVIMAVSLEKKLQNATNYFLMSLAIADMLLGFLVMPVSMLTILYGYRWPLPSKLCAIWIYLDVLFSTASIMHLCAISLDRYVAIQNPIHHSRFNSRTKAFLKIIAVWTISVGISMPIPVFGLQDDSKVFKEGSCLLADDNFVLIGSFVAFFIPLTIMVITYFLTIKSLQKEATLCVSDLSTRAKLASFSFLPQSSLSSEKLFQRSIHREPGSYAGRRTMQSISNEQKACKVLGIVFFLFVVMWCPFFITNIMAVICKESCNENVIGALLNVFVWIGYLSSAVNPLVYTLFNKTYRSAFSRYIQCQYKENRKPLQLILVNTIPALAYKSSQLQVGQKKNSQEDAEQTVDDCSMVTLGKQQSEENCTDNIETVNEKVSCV
Summary of the method: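 Rat frontal cortex membranes (male Sprague–Dawley, 180–200 g). Nonspecific binding was set with 1 μM cinanserin.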

[3] = target: T2, 5-hydroxytryptamine receptor 3A (Rattus norvegicus, UniProt P35563); assay: Displacement of [3H]-LY278584 from 5HT3 receptor in Sprague-Dawley albinus rat cerebral cortex membranes after 30 mins; format: cell membranes, Membrane
T2 sequence (P35563 whole entry): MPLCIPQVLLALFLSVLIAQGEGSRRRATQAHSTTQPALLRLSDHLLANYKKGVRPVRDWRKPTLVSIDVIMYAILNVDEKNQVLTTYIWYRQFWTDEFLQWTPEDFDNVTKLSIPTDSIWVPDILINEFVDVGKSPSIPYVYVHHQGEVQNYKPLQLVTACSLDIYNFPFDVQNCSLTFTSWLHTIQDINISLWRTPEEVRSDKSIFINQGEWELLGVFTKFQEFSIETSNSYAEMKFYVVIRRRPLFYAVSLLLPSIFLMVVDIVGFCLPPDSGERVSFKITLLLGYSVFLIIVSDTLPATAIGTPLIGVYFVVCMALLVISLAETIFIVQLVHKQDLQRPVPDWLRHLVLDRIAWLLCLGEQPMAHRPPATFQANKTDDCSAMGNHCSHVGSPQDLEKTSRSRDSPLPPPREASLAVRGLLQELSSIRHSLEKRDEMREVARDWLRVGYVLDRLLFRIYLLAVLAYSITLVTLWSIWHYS

[4] = target: 5-hydroxytryptamine receptor 4 (Rattus norvegicus, UniProt Q62758); assay: Displacement of [3H]GR113808 from 5HT4 receptor in Sprague-Dawley albinus rat striatal membranes after 30 mins by scintillation counting; format: cell membranes, Membrane
5-hydroxytryptamine receptor 4, sequence (Q62758 whole entry): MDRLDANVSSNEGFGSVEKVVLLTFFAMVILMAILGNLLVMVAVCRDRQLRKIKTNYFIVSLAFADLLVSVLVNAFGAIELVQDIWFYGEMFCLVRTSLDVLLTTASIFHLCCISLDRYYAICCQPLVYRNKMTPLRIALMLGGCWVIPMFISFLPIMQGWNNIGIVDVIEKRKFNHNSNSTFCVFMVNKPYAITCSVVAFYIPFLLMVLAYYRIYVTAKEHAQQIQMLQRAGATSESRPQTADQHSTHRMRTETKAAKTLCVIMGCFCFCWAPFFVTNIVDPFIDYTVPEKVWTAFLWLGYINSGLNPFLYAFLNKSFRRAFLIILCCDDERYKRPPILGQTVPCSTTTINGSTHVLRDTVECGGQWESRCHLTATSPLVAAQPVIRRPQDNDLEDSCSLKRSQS

[5] = target: 5-hydroxytryptamine receptor 7 (Rattus norvegicus, UniProt P32305); assay: Displacement of [3H]-5-CT from 5HT7 receptor in Sprague-Dawley albinus rat hyphalamic membranes after 120 mins; format: cell membranes, Membrane
5-hydroxytryptamine receptor 7, sequence (P32305 whole entry): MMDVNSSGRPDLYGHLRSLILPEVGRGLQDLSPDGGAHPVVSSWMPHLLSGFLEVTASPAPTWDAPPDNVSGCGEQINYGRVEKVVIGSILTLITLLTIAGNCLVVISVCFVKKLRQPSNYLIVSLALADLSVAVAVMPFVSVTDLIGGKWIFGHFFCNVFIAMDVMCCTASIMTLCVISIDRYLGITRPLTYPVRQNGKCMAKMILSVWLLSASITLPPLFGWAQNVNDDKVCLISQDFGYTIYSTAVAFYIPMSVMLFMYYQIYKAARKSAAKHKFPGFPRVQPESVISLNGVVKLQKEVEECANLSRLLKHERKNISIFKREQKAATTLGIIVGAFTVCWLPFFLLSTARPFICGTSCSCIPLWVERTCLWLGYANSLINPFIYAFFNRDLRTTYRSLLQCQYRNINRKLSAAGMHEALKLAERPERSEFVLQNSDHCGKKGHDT

[6] = target: D(2) dopamine receptor (Rattus norvegicus, UniProt P61169); assay: Displacement of [3H]spiperone from dopamine D2 receptor in Sprague-Dawley albinus rat striatal membranes after 15 mins; format: cell membranes, Membrane
D(2) dopamine receptor, sequence (P61169 whole entry): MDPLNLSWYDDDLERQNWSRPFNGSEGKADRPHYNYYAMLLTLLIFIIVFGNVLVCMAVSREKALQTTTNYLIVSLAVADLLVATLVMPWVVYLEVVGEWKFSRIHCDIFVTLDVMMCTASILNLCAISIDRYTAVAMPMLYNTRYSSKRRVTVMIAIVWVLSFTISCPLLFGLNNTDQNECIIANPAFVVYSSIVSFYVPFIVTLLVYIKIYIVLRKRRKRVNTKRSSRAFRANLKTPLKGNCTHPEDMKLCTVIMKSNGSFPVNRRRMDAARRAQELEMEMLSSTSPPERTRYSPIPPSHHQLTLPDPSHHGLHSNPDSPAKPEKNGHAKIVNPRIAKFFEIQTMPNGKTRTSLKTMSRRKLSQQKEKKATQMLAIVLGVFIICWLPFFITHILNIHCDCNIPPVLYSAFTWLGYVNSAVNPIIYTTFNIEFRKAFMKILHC

[7] = target: T3, 5-hydroxytryptamine receptor 1A (Homo sapiens, UniProt P08908); assay: Agonist activity at human 5HT1A receptor expressed in human HeLa cells assessed as inhibition of forskolin-stimulated cAMP production […] measured after 2 hrs by RIA; format: functional, cell-based
T3 sequence (P08908 whole entry): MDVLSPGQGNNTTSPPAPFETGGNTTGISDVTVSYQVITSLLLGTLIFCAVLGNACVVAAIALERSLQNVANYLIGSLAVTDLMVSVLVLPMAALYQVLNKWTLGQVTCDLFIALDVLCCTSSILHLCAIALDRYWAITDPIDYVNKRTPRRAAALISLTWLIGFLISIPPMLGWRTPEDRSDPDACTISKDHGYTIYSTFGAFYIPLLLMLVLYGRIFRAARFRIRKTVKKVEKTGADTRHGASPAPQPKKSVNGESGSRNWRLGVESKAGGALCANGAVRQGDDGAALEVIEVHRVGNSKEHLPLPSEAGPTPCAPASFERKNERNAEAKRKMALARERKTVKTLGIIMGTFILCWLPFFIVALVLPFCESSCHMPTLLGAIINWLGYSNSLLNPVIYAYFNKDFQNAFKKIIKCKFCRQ
Summary of the method: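 HeLa cells stably expressing the h5-HT1AR, grown in DMEM with 2 mM glutamine, 1 mM pyruvate and 10% heat-inactivated FCS, and used after 2–3 days at about 7.5 × 10^4 cells/well. After a PBS wash, cells were incubated 10 min in PBS with 0.5 mM isobutylmethylxanthine and 10 μM forskolin, with or without compound. The reaction was stopped with ice-cold ethanol, extracted 2 h and lyophilized; cAMP was measured by RIA.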

[8] = target: T4, 5-hydroxytryptamine receptor 1A (Homo sapiens) (UniProt P08908); assay: Agonist activity at human 5HT1A receptor expressed in human HeLa cells assessed as inhibition of forskolin-stimulated cAMP production pretreated 20 mins before forskolin challenge measured after 2 hrs by RIA relative to control; format: functional, cell-based
T4 sequence (whole entry): T3 sequence (P08908 whole entry)

[9] = Neuroprotective activity in Wistar rat hippocampi primary neuronal cells assessed as protection against serum-deprivation induced cell death at 10 uM after 24 hrs by MTT assay; format: functional, Hippocampus, Primary neuron
Summary of the method: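 Mixed neuron-glia cultures from E18 Wistar rat hippocampi (Neurobasal plus 10% FCS), used at 11 days in vitro. Medium replaced by saline to withdraw serum; cells held 24 h with compound. Cell survival measured by MTT reduction, expressed as % protection.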

[10] = Neuroprotective activity in Wistar rat hippocampi primary neuronal cells assessed as protection against oxygen-glucose deprivation induced cell death at 10 uM after 18 hrs by MTT assay; format: functional, Hippocampus, Primary neuron

## Cl.O=C1C2CCCN2C(=O)CN1CCCCNCC1CCc2ccccc2O1 (stereo not given)
[1]
  Ki: 21 nM
[2]
  Ki: > 1000 nM
[3]
  Ki: > 1000 nM
[4]
  Ki: > 1000 nM
[5]
  Ki: 418 nM
[6]
  Ki: > 1000 nM
[7]
  EC50: 123 nM
[8]
  Emax: 87.6%
[9]
  Activity: 13%
[10]
  Activity: 66%
